This note sets out measurements from ChEMBL document CHEMBL4304816, “A Novel Biphenyl-based Chemotype of Retinoid X Receptor Ligands Enables Subtype and Heterodimer Preferences” (ACS Med Chem Lett, 2019).

In brackets after ≈: the same amount, converted by molar mass. Activity calls are given as the source filed them. No cut-off for these calls is given here.

Series [1] concerns the target T1, Retinoic acid receptor RXR-beta (Homo sapiens) (UniProt P28702).
T1 sequence (whole entry): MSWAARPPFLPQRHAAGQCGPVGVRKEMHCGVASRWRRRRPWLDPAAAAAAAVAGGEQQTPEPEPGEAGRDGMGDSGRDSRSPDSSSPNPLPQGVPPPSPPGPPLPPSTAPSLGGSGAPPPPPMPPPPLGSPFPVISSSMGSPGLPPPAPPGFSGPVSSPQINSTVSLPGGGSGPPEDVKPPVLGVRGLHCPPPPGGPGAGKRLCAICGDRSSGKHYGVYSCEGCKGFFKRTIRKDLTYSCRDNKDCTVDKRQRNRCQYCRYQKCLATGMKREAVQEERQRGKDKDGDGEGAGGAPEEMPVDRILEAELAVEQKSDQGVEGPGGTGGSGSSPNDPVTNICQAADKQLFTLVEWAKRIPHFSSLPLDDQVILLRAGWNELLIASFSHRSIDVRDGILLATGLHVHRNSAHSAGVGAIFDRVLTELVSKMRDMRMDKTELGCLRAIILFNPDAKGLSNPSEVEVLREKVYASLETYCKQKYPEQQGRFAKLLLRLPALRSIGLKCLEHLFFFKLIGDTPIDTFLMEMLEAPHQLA
The series is described as follows: Agonist activity at Gal4-LBD fused RXRbeta (unknown origin) expressed in HEK293T cells assessed as fold activation after 14 to 16 hrs by dual-Glo luciferase assay relative to untreated control. Format: cell-based. The essentials:
(§1)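 Gal4-hybrid RXRα/β/γ reporter gene assays in HEK293T cells. Fold activation is the maximal fold activation versus 0.1% DMSO.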

The target of series [2] is T2, Retinoic acid receptor RXR-alpha (Homo sapiens) (UniProt P19793).
T2 sequence (whole entry): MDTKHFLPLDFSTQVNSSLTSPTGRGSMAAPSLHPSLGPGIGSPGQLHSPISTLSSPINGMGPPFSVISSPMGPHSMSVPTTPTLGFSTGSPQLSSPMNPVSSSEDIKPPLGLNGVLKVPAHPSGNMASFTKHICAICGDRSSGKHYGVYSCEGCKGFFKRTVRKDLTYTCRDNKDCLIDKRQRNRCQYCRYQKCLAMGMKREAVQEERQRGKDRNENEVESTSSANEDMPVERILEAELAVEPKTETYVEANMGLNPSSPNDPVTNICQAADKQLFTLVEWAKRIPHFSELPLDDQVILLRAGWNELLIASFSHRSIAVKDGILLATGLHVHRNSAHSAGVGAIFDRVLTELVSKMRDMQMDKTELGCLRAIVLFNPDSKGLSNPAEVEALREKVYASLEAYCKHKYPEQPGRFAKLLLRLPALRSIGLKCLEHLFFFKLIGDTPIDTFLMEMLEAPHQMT
The series is described as follows: Agonist activity at Gal4-LBD fused RXRalpha (unknown origin) expressed in HEK293T cells assessed as fold activation at 20 uM after 14 to 16 hrs by dual-Glo luciferase assay relative to untreated control. It counts as cell-based. The essentials:
as §1

Series [3] addresses T3, Retinoic acid receptor RXR-gamma (Homo sapiens) (UniProt P48443).
T3 sequence (whole entry): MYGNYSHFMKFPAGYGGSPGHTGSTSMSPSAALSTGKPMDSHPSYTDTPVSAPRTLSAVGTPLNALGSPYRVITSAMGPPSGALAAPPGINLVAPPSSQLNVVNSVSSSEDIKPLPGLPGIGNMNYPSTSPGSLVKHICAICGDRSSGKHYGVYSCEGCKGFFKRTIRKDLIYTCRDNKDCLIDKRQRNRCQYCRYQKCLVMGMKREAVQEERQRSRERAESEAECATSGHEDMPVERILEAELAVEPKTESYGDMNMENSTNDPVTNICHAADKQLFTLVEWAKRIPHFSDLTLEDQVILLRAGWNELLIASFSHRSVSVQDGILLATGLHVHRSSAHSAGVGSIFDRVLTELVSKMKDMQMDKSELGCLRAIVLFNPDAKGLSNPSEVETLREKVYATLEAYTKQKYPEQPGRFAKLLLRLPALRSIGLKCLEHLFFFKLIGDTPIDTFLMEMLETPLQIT
The series is described as follows: Agonist activity at Gal4-LBD fused RXRgamma (unknown origin) expressed in HEK293T cells assessed as fold activation at 20 uM after 14 to 16 hrs by dual-Glo luciferase assay relative to untreated control. It counts as cell-based. The method in brief:
as §1

For series [4], the target named is T4, Retinoic acid receptor RXR-gamma (Homo sapiens, UniProt P48443).
T4 sequence (P48443 whole entry): T3 sequence (whole entry)
The series is described as follows: Agonist activity at Gal4-LBD fused RXRgamma (unknown origin) expressed in HEK293T cells after 14 to 16 hrs by dual-Glo luciferase assay. Format: cell-based. The essentials:
as §1

Series [5] deals with T5, Retinoic acid receptor RXR-alpha (Homo sapiens, UniProt P19793).
T5 sequence (P19793 whole entry): T2 sequence (whole entry)
The series is described as follows: Agonist activity at Gal4-LBD fused RXRalpha (unknown origin) expressed in HEK293T cells after 14 to 16 hrs by dual-Glo luciferase assay. Format: cell-based. The method in brief:
as §1

The target in series [6] is T6, Retinoic acid receptor RXR-beta (Homo sapiens, UniProt P28702).
T6 sequence (P28702 whole entry): T1 sequence (whole entry)
The series is described as follows: Agonist activity at Gal4-LBD fused RXRbeta (unknown origin) expressed in HEK293T cells after 14 to 16 hrs by dual-Glo luciferase assay. It counts as cell-based. The essentials: as §1

The target in series [7] is T2, Retinoic acid receptor RXR-alpha (Homo sapiens). The series is described as follows: Agonist activity at Gal4-LBD fused RXRalpha (unknown origin) expressed in HEK293T cells assessed as fold activation after 14 to 16 hrs by dual-Glo luciferase assay relative to untreated control. Format: cell-based. The method in brief:
as §1

For series [8], the target named is T1, Retinoic acid receptor RXR-beta (Homo sapiens). The series is described as follows: Agonist activity at Gal4-LBD fused RXRbeta (unknown origin) expressed in HEK293T cells assessed as fold activation at 20 uM after 14 to 16 hrs by dual-Glo luciferase assay relative to untreated control. It counts as cell-based. The method in brief:
as §1

For series [9], the species on record is Homo sapiens. The series is described as follows: Agonist activity at full-length human RXR/PPARgamma expressed in HEK293T cells at 1 uM after 14 to 16 hrs by dual-glo luciferase reporter gene assay relative to untreated control. Format: cell-based. The method in brief:
(§2)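 RXR:LXR or RXR:PPARγ heterodimer reporter assay with test compound alone. Activation expressed relative to 0.1% DMSO vehicle. Three independent experiments, each in duplicate; mean reported.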
Background: A reporter such as luciferase makes a cellular process visible.

Series [10] is filed under the species Homo sapiens. The series is described as follows: Agonist activity at full-length human PPARgamma/RXR expressed in HEK293T cells at 10 uM after 14 to 16 hrs by dual-glo luciferase reporter gene assay relative to untreated control. Format: cell-based. The method in brief: (§3)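 RXR:PPARγ heterodimer reporter assay in HEK293T cells with test compound alone. Mean relative activation is taken versus 0.1% DMSO, from three independent experiments each run in duplicate.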

Series [11] can be described thus: Agonist activity at full-length human RXR/LXR expressed in HEK293T cells at 10 uM after 14 to 16 hrs by dual-glo luciferase reporter gene assay relative to untreated control. It counts as cell-based. Particulars: HEK-293T, read-out: Activity. The essentials: as §2
The species named for series [12] is Homo sapiens. The series is described as follows: Agonist activity at full-length human PPARgamma/RXR expressed in HEK293T cells at 10 uM after 14 to 16 hrs in presence of 1 uM rosiglitazone by dual-glo luciferase reporter gene assay relative to rosiglitazone. It counts as cell-based. The method in brief:
(§4)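 RXR:PPARγ heterodimer reporter assay run with reference PPARγ agonist rosiglitazone (1 μM) co-applied. Read-out is mean relative synergistic activation, from three independent experiments each run in duplicate.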

Series [13] is described as follows: Metabolic stability in Wistar rat liver microsomes at 10 uM preincubated for 5 mins followed by microsomes addition in presence of NADPH measured up to 60 mins by HPLC analysis. It counts as ADME, Microsome. Particulars: 1 h.
For series [14], the target named is T1, Retinoic acid receptor RXR-beta (Homo sapiens). The series is described as follows: Agonist activity at Gal4-LBD fused RXRbeta (unknown origin) expressed in HEK293T cells at 0.1 to 3 uM after 14 to 16 hrs in presence of RXR antagonist HX531 by dual-Glo luciferase reporter gene assay. Format: cell-based.
The nature of series [15]: Solubility of compound at 3 mg after 24 hrs by HPLC analysis. It counts as physicochemical.
Series [16] deals with T3, Retinoic acid receptor RXR-gamma (Homo sapiens). The series is described as follows: Agonist activity at Gal4-LBD fused RXRgamma (unknown origin) expressed in HEK293T cells at 0.1 to 3 uM after 14 to 16 hrs in presence of RXR antagonist HX531 by dual-Glo luciferase reporter gene assay. Format: cell-based.
A short description of series [17]: Agonist activity at full-length human RXR/LXR expressed in HEK293T cells at 10 uM after 14 to 16 hrs in presence of 1 uM T0901317 by dual-glo luciferase reporter gene assay relative to T0901317. Format: cell-based. The settings on record: HEK-293T, read-out: Activity. The essentials: (§5)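 Synergy format: the test compound was co-applied with the partner-receptor reference agonist at 1 μM, either T0901317 (RXR:LXR) or rosiglitazone (RXR:PPARγ). Relative synergistic activation was derived from three independent experiments, each in duplicate; mean reported.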

Series [18] addresses T2, Retinoic acid receptor RXR-alpha (Homo sapiens). The series is described as follows: Agonist activity at Gal4-LBD fused RXRalpha (unknown origin) expressed in HEK293T cells at 0.1 to 3 uM after 14 to 16 hrs in presence of RXR antagonist HX531 by dual-Glo luciferase reporter gene assay. It counts as cell-based.
Series [19] in a line: Agonist activity at full-length human RXR/LXR expressed in HEK293T cells at 0.3 uM after 14 to 16 hrs in presence of 1 uM T0901317 by dual-glo luciferase reporter gene assay relative to T0901317. It counts as cell-based. The settings on record: HEK-293T, read-out: Activity. The essentials: as §5
The species named for series [20] is Homo sapiens. The series is described as follows: Agonist activity at full-length human PPARgamma/RXR expressed in HEK293T cells at 0.3 uM after 14 to 16 hrs by dual-glo luciferase reporter gene assay relative to untreated control. It counts as cell-based. The essentials: as §3
The species named for series [21] is Homo sapiens. The series is described as follows: Agonist activity at full-length human PPARgamma/RXR expressed in HEK293T cells at 0.3 uM after 14 to 16 hrs in presence of 1 uM rosiglitazone by dual-glo luciferase reporter gene assay relative to rosiglitazone. Format: cell-based. The method in brief:
as §4

The nature of series [22]: Agonist activity at full-length human RXR/LXR expressed in HEK293T cells at 0.3 uM after 14 to 16 hrs by dual-glo luciferase reporter gene assay relative to untreated control. It counts as cell-based. The settings on record: HEK-293T, read-out: Activity. The method in brief:
as §2

For orientation: EC50 means the concentration at which the effect is half-maximal. Low readings indicate higher potency in that assay, high ones lower potency in that assay. `O=C(O)c1ccc(-c2cc(Cl)cc(Cl)c2)cc1`: the fold change (FC) in [1] turned out to be 68; in series [2], 33; in series [3], 3; in series [7], 38; in series [8] it was 60. Moreover, the EC50 in series [4] is over 30000 nM; in series [5], 9300 nM; in [6], 13000 nM.

As for `CN(CCOc1ccc(CC2SC(=O)NC2=O)cc1)c1ccccn1` (stereo unspecified), the Activity in the series listed under Homo sapiens [9] stood at 224%.

One may read the solubility as the dissolved amount per volume that the medium holds. Low readings indicate little dissolved substance, high ones much dissolved substance. Regarding `O=C(O)Cc1ccc(-c2cc(C(F)(F)F)cc(C(F)(F)F)c2)cc1`, the values for the Activity in the series filed under Homo sapiens [10] and in the series filed under Homo sapiens [12] were 267% and 154%, respectively. In addition, the activity at 10 µM in [11] worked out at 132%; in series [17] it was 127%. For the same compound, in [13], the Stability entry was “Stable”. Further, the Activity result in series [14], in [16] and in series [18] was “inactive” throughout. This compound returned a solubility at 24 h in [15] of 1.15 µg/mL (≈ 3.3 µM). For the same compound, the EC50 turned out to be 220 nM in series [4], 80 nM in [5] and 150 nM in series [6].

For the compound `C=C(c1ccc(C(=O)O)cc1)c1cc2c(cc1C)C(C)(C)CCC2(C)C` [BEXAROTENE], the activity at 0.3 µM was 665% in series [19] and 200% in [22]. Further, the concentration in solution in series [15] (solubility at 24 h) came to 0.3 µg/mL (≈ 0.861 µM). Moreover, the Activity in the series filed under Homo sapiens [20] turned out to be 330%; in the series filed under Homo sapiens [21], 423%.
